Experimental data from ChEMBL document CHEMBL1212866, “Synthesis and anti-hepatitis C virus activity of novel ethyl 1H-indole-3-carboxylates in vitro” (Bioorg Med Chem, 2010).

How the values were obtained:
Hepatitis C virus [1] = assay: Antiviral activity against HCV 2a infected in human Huh7.5 cells assessed inhibition of viral entry after 3 days; format: functional, Hepacivirus hominis, genotype 2a, Huh-7
Procedure, shortened: (§1)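 Naive Huh-7.5 cells infected with viral particles carrying a subgenomic HCV RNA with a firefly luciferase reporter, then plated in 96-well format with compounds present. Luciferase activity read after three days of incubation. IC50 calculated; single-point lines give % inhibition at 100 µM.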

[2] = Cytotoxicity against human Huh7.5 cells by celltiter-blue viability assay; format: cell-based; details: Huh-7
Procedure, shortened: (§2)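 Huh-7.5 cells exposed to compounds, and viability estimated by CellTiter-Blue, a resazurin reagent that metabolically active cells reduce to fluorescent resorufin (excitation 579 nm, emission 584 nm). TC50 taken as the 50% cytotoxic concentration; the single-point line reflects testing at 50 µM.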

[3] = Selectivity index, IC50 for human Huh7.5 cells to TC50 for inhibition of HCV 2a entry into human Huh7.5 cells; format: functional, Huh-7
Procedure, shortened: (§3)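 Index computed as TC50 divided by IC50. TC50 comes from the CellTiter-Blue viability assay in Huh-7.5 cells. IC50 comes from the luciferase-reporter HCV infection (entry) or replicon (replication) assay in Huh-7.5 cells, read after three days.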

Hepatitis C virus [4] = assay: Antiviral activity against HCV 2a infected in human Huh7.5 cells assessed inhibition of viral replication after 3 days by luciferase assay; format: functional, Hepacivirus hominis, genotype 2a, Huh-7
Procedure, shortened: (§4)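 Huh-7.5 cells transfected with an RNA transcript of a replicon carrying a firefly luciferase reporter, then plated in 96-well plates with compounds present. Luciferase activity measured after three days of incubation. IC50 calculated; single-point lines give % inhibition at 100 µM.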

[5] = Selectivity index, IC50 for human Huh7.5 cells to TC50 for inhibition of HCV 2a replication in human Huh7.5 cells; format: functional, Huh-7; procedure, shortened: as §3
Hepatitis C virus [6] = assay: Antiviral activity against HCV 2a infected in human Huh7.5 cells assessed inhibition of viral entry at 100uM after 3 days; format: functional, Hepacivirus hominis; details: genotype 2a, Huh-7, 72 h; procedure, shortened: as §1
Hepatitis C virus [7] = assay: Antiviral activity against HCV 2a infected in human Huh7.5 cells assessed inhibition of viral replication at 100 uM after 3 days by luciferase assay; format: functional, Hepacivirus hominis; details: genotype 2a, Huh-7, 72 h; procedure, shortened: as §4
[8] = Cytotoxicity against human Huh7.5 cells at 50 uM by celltiter-blue viability assay; format: cell-based; details: huh-7, 50 µM; procedure, shortened: as §2

Row | Structure (SMILES) | TC50 (Hepatitis C virus [1]) [µM] | IC50 [2] [µM] | Selectivity Index [3] | TC50 (Hepatitis C virus [4]) [µM] | Selectivity Index [5] | inhibition at 100 µM (Hepatitis C virus [6]) [%] | inhibition at 100 µM (Hepatitis C virus [7]) [%] | Activity [8]
1 | CCOC(=O)c1c(CS(=O)(=O)c2ccccc2)n(C)c2ccc(CN(C)C)cc12 | >50 | 10 | >2.6 | >50 | >5 |  |  | 
2 | CCOC(=O)c1c(CS(=O)(=O)c2ccccc2)n(C)c2ccc(CN3CCCC3)cc12 | >50 | 3 | >10 | >50 | >16.7 | 95 | 80 | Non-toxic
3 | CCOC(=O)c1c(CS(=O)(=O)c2ccccc2)n(C)c2ccc(CN3CCN(C)CC3)cc12 | >50 | 4 | >6.3 | >50 | >12.5 |  |  | 
4 | CCOC(=O)c1c(CS(=O)(=O)c2ccccc2)n(C)c2ccc(CN3CCOCC3)cc12 | >50 | 4 | >3.6 | >50 | >12.5 |  |  | 
5 | CCOC(=O)c1c(CS(=O)(=O)c2ccccc2)n(C)c2ccc(CN3CCCNCC3)cc12 | >50 | 12 | >2.4 | >50 | >4.2 |  |  | 
6 | CCOC(=O)c1c(CS(=O)(=O)c2ccccc2)n(C)c2ccc(Cn3ccnc3)cc12 | 23 | 15 | 4.6 | 18 | 1.2 |  |  | 
7 | CCOC(=O)c1c(C)n(C)c2ccc(CN(C)C)cc12 | >50 | 3 | >6.3 | >50 | >16.7 |  |  | 
8 | CCOC(=O)c1c(C)n(C)c2ccc(CN3CCCC3)cc12 | >50 | 5 | >3.8 | >50 | >10 |  |  | 
9 | CCOC(=O)c1c(CSc2ccccc2)n(C)c2cc(Br)c(O)c(CN(C)C)c12 [UMIFENOVIR] | 12 | 1 | 6 | 15 | 15 |  |  | 
